Experimental data as given in ChEMBL document CHEMBL4325885, “Design, synthesis, and biological evaluation of novel phenol ether derivatives as non-covalent proteasome inhibitors” (Eur J Med Chem, 2019).

How the values were obtained:
[1] = target: T1, Proteasome Macropain subunit MB1 (Homo sapiens, UniProt P28074); assay: Inhibition of human chymotrypsin-like activity of 20S constitutive proteasome using Suc-LLVY-AMC as substrate preincubated for 15 mins followed by substrate addition by fluorescence assay
T1 sequence (P28074 whole entry): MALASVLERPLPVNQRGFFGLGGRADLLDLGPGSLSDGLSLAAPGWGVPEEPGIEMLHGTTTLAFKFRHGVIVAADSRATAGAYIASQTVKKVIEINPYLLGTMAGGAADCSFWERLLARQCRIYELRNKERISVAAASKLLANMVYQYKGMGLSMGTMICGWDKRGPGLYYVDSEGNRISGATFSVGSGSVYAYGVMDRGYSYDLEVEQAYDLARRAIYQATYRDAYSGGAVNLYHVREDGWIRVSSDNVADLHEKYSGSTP

HGC-27 = assay: Antiproliferative activity against human HGC27 cells after 72 hrs by MTT assay; assay type: functional, cell-based; conditions: HGC-27, 72 h
Method in brief: (§1)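 Cells kept at 37 °C, 5% CO2; HGC27 in RPMI-1640 and HepG2 in IMDM, each with 10% FBS and penicillin/streptomycin. Seeded at 1×10⁵ cells/well, then exposed to graded compound concentrations or 0.2% DMSO for 72 h. MTT (5 mg/mL) added for 4 h, formazan dissolved in DMSO, absorbance read at 570 nm. Inhibition = (A_control − A_sample)/A_control; IC50 from variable-slope sigmoidal fit.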

[2] = target: T2, Proteasome subunit beta type-8 (Homo sapiens, UniProt P28062); assay: Inhibition of 20S immunoproteasome LMP7 (unknown origin) using Ac-ANW-AMC as substrate preincubated for 15 mins followed by substrate addition by fluorescence assay
T2 sequence (P28062 whole entry): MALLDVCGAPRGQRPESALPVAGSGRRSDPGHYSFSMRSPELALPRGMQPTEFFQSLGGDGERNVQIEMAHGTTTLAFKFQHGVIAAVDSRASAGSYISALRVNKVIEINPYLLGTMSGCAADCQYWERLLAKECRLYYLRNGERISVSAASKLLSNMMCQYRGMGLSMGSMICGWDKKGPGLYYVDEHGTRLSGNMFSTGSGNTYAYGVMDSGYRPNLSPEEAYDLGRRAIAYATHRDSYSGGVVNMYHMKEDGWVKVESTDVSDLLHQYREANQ

MM1.S = assay: Antiproliferative activity against human MM1S cells after 72 hrs by MTS/PMS assay; assay type: functional, cell-based
Method in brief: (§2)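 Cells kept at 37 °C, 5% CO2; RPMI 8226 and MM.1S in RPMI-1640, MV-4-11 in IMDM, each with 10% FBS and penicillin/streptomycin. Seeding per well: RPMI 8226 5×10³, MM.1S 3×10⁴, MV-4-11 8×10³. Graded compound concentrations or 0.2% DMSO for 72 h. MTS/PMS added for 2-4 h at 37 °C, OD read at 490 nm minus 690 nm background. IC50 from variable-slope sigmoidal fit.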

MV4-11 = assay: Antiproliferative activity against human MV4-11 cells after 72 hrs by MTS/PMS assay; assay type: functional, cell-based; conditions: MV4-11, 72 h; method in brief: as §2
[3] = Stability in human liver microsomes at 1 uM measured after 30 mins in presence of NADPH by LC-MS/MS analysis; assay type: ADME, Microsome; conditions: 0.5 h
Method in brief: (§3)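 Pooled human liver microsomes at 1.0 mg/mL protein in 0.1 M phosphate buffer saline pH 7.4 with 1 mM NADPH, preincubated 5 min at 37 °C. Reaction started by adding test compound at 1 μM, then incubated 0, 10, 20 or 30 min. Compound disappearance monitored.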

RPMI-8226 = assay: Antiproliferative activity against human RPMI8226 cells after 72 hrs by MTS/PMS assay; assay type: functional, cell-based; conditions: RPMI-8226, 72 h; method in brief: as §2
HepG2 = assay: Antiproliferative activity against human HepG2 cells after 72 hrs by MTT assay; assay type: functional, cell-based; conditions: HepG2, 72 h; method in brief: as §1
[4] = target: T3, Proteasome Macropain subunit MB1 (Homo sapiens) (UniProt P28074); assay: Inhibition of human chymotrypsin-like activity of 20S constitutive proteasome at 10 uM using Suc-LLVY-AMC as substrate preincubated for 15 mins followed by substrate addition by fluorescence assay relative to control
T3 sequence (whole entry): T1 sequence (P28074 whole entry)

[5] = Stability in human liver microsomes assessed as drug degradation at 1 uM measured within 30 mins in presence of NADPH by LC-MS/MS analysis; assay type: ADME, Microsome; conditions: read-out: Drug degradation; method in brief: as §3

IC50 [1] [nM] | Compound | other results
1560 | COC(=O)Cc1ccc(OCC(=O)N(CC(=O)Nc2ccnnc2)C(C)C)cc1 | 
952 | CCCc1ccc(OCC(=O)N(CC(=O)Nc2ccc(OC)cc2)C(C)C)cc1 | 
968 | CC(C)N(CC(=O)Nc1ccnnc1)C(=O)COc1ccc(CCO)cc1 | 
361 | CCCc1ccc(OCC(=O)N(CC(=O)Nc2ccc(C#N)cc2)C(C)C)cc1 | 
1110 | CCCc1ccc(OCC(=O)N(CC(=O)Nc2nc3ccc(OC)cc3s2)C(C)C)cc1 | 
49 | CCCCc1ccc(OCC(=O)N(CC(=O)Nc2ccnnc2)C(C)C)cc1 | IC50 (HGC-27): 4620 nM; IC50 [2]: > 10000 nM; IC50 (MM1.S): > 20000 nM; IC50 (MV4-11): > 20000 nM; Stability [3]: Stable; IC50 (RPMI-8226): > 20000 nM; IC50 (HepG2): 3910 nM
2000 | CCCc1ccc(OCC(=O)N(CC(=O)Nc2cccc(OC)c2)C(C)C)cc1 | 
1200 | CCCc1ccc(OCC(=O)N(CC(=O)Nc2ccc(F)cc2)C(C)C)cc1 | 
836 | CCCc1ccc(OCC(=O)N(CC(=O)Nc2ccccn2)C(C)C)cc1 | 
 | CCCc1ccc(OCC(=O)N(CCNC(=O)Nc2cccnc2)C(C)C)cc1 | inhibition [4]: 13.8%
89 | CCCc1ccc(OCC(=O)N(CC(=O)Nc2ccnnc2)C(C)C)cc1 | 
 | CCCc1ccc(OCC(=O)N(CCNC(=O)NCc2cccnc2)C(C)C)cc1 | inhibition [4]: 38.7%
243 | CCc1ccc(OCC(=O)N(CC(=O)Nc2ccnnc2)C(C)C)cc1 | 
3860 | CCCc1ccc(OCC(=O)N(CC(=O)Nc2nncs2)C(C)C)cc1 | 
280 | CCCc1ccc(OCC(=O)N(CC(=O)Nc2cncnc2)C(C)C)cc1 | 
100 | CCCc1ccc(OCC(=O)N(CC(=O)Nc2ccncc2)C(C)C)cc1 | 
4730 | CCCc1ccc(OCC(=O)N(CC(=O)Nc2ccc(OC)c(OC)c2)C(C)C)cc1 | 
118 | CC(C)Cc1ccc(OCC(=O)N(CC(=O)Nc2ccnnc2)C(C)C)cc1 | 

IC50 [1] [nM] | Compound | other results
2010 | CCCc1ccc(OCC(=O)N(CC(=O)Nc2ccon2)C(C)C)cc1 | 
 | CCCc1ccc(OCC(=O)N(CCNC(=O)c2cccnc2)C(C)C)cc1 | inhibition [4]: 30.8%
922 | CCCc1ccc(OCC(=O)N(CC(=O)Nc2ccc(C(F)(F)F)cc2)C(C)C)cc1 | 
481 | Cc1ccc(OCC(=O)N(CC(=O)Nc2ccnnc2)C(C)C)cc1 | 
5910 | CCCc1ccc(OCC(=O)N(CC(=O)Nc2ccc3ccccc3c2)C(C)C)cc1 | 
> 10000 | CCCc1ccc(OCC(=O)N(CC(=O)Nc2ccccc2OC)C(C)C)cc1 | 
1680 | CCCc1ccc(OCC(=O)N(CC(=O)Nc2cccnc2)C(C)C)cc1 | Stability [3]: Stable; inhibition [4]: 58.2%
92 | CCCc1ccc(OCC(=O)N(Cc2nc(-c3cccnc3)no2)C(C)C)cc1 | IC50 (HGC-27): 3350 nM; IC50 [2]: > 10000 nM; IC50 (MM1.S): > 20000 nM; IC50 (MV4-11): > 20000 nM; IC50 (RPMI-8226): > 20000 nM; IC50 (HepG2): 2950 nM; inhibition [4]: 80.2%; metabolised at 0.5 h, 1 µM [5]: > 50%
952 | CC(C)N(CC(=O)Nc1ccnnc1)C(=O)COc1ccc(C(F)(F)F)cc1 | 
579 | COc1ccc(OCC(=O)N(CC(=O)Nc2ccnnc2)C(C)C)cc1 | 
64 | CCCCCc1ccc(OCC(=O)N(CC(=O)Nc2ccnnc2)C(C)C)cc1 | 
230 | CCCc1ccc(OCC(=O)N(CC(=O)Nc2ccc(S(C)(=O)=O)cc2)C(C)C)cc1 | IC50 (HGC-27): 2470 nM; IC50 [2]: > 10000 nM; IC50 (MM1.S): > 20000 nM; IC50 (MV4-11): > 20000 nM; IC50 (RPMI-8226): > 20000 nM; IC50 (HepG2): 2870 nM
405 | CC(C)N(CC(=O)Nc1ccnnc1)C(=O)COc1ccc(Br)cc1 | 
259 | CCOc1ccc(OCC(=O)N(CC(=O)Nc2ccnnc2)C(C)C)cc1 | 
395 | CCCc1ccc(OCC(=O)N(CC(=O)Nc2cnccn2)C(C)C)cc1 | 
 | CCCc1ccc(OCC(=O)N(CCC(=O)Nc2cccnc2)C(C)C)cc1 | inhibition [4]: 15.5%
 | CCCc1ccc(OCC(=O)N(CC(=O)NCc2cccnc2)C(C)C)cc1 | inhibition [4]: 1.16%
 | CCCc1ccc(OCC(=O)N(CCC(=O)NCc2cccnc2)C(C)C)cc1 | inhibition [4]: 12.7%
